PGC1a Ac signal = compounds raising PGC1a acetylation signal, primary screen, PGC1a modulator project, cell-based, U2OS, AlphaScreen, signal-increasing mode; overnight; activation, % at 15.6 µM; actives 0.21% (n = 350,000); AID 651723, 2012;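 active = every replicate reaching activation of at least 50%, whatever the mean replicate activation; inconclusive = replicates that disagree or another doubt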;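 also: hits raise the AlphaScreen acetylation signal above neutral controls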
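Test system: U2OS cells expressing flag-PGC1a plus GCN5; Amount: 7000 U2OS cells per well; Compound: single test concentration per compound; Incubation: compound overnight at 37 °C, each detection step 1 h RT; Signal: AlphaScreen lysate read.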
G6PC hep suppr = suppressors of forskolin-stimulated G6PC mRNA, dose response, PGC-1a acetylation activator project, cell-based, hepatocytes, RT-qPCR, cherry-picked samples. shares compounds with PGC1a Ac signal. primary mouse hepatocytes. G6PC suppression (normalized activity, % of positive control; higher = more suppression), % at 26 µM. 240 tested, under 10 active;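 active = dose curves showing G6PC suppression whose half-maximal dose is at most twice the top valid dose; inconclusive = flat curves with moderate negative activity, or unreliable fits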;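 also: G6PC expression relative to GAPDH housekeeping gene as delta delta Ct; 0% = median of neutral control wells and 100% = median of positive control wells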
PCK1 hep suppr = suppression of PCK1 mRNA in primary hepatocytes, dose response, PGC-1a acetylation activator project, cell-based, primary mouse hepatocytes, RT-qPCR, cherry-pick; shares compounds with PGC1a Ac signal; 230 tested, under 10 active; PCK1 expression decrease, unspecified at 26 µM; AID 743465, 2014; forskolin-stimulated;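 active = compounds lowering PCK1 expression whose fitted half-maximal concentration is at most twice the top tested dose; inconclusive = flat fit with moderate opposite-direction effect, or poor fit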;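 also: values are delta delta Ct of PCK1 relative to GAPDH; higher delta delta Ct means lower PCK1 expression so positive values indicate hits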
PGC1a hep suppr = suppression of PGC-1a mRNA in primary hepatocytes, dose response, PGC-1a acetylation activator project, cell-based, primary mouse hepatocytes, RT-qPCR, cherry-pick; PGC-1a mRNA qPCR, forskolin; top dose 26 µM; max activity (PGC-1a expression decrease), %; 240 tested, under 10 active; shares compounds with PGC1a Ac signal;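 active = compound lowering PGC-1a expression with fitted half-maximal concentration at most twice its top tested dose; inconclusive = flat curve with moderate opposite-direction effect, or poor fit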;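 also: 0% = neutral control wells median and 100% = positive control wells median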
* hit, by the source's call. These entries were drawn from the full list.

CC1(Cc2ccc(Cl)cc2)C(=O)Nc2c(Cl)ccc(Cl)c21 (centres undefined) was read as PGC1a Ac signal 80*, G6PC hep suppr -63 and PGC1a hep suppr inconclusive.
`CCOc1cc(/C=C2\CN(C)C/C(=C\c3ccc(O)c(OCC)c3)C2=O)ccc1O` gave PGC1a Ac signal -53.
Screening COC(=O)C(=Cc1ccc(OCc2ccc([N+](=O)[O-])cc2)c(OC)c1)C(=O)OC returned PGC1a Ac signal -17.
Screening CC(=O)c1ccc(NC(=O)CSCC(=O)Nc2ccc3ccccc3c2)cc1 returned PGC1a Ac signal -56.
CC(=O)Nc1cc(OC(C)=O)c2nonc2c1OC(C)=O was read as PGC1a Ac signal -44.
Screening COc1ccc2nc(NCc3cccnc3)sc2c1 returned PGC1a Ac signal -56.
CCOC(=O)c1ccc(NC(=O)Nc2ccc(F)cc2)cc1 was read as PGC1a Ac signal -45.
Screening CCCCCOC(=O)Cc1c(O)c2ccccc2n(C)c1=O returned PGC1a Ac signal -43, G6PC hep suppr -30, PCK1 hep suppr -16 and PGC1a hep suppr -27.
For Cc1ccc2c(CN(Cc3ccccc3)Cc3ccccc3)cc(=O)oc2c1 the results were PGC1a Ac signal inconclusive, PCK1 hep suppr 62 and PGC1a hep suppr 75.
Screening Cc1cc(Cn2nc(C(=O)NCc3cccc(C(F)(F)F)c3)cc2-c2ccccc2)on1 returned PGC1a Ac signal 78*, G6PC hep suppr -60, PCK1 hep suppr inconclusive and PGC1a hep suppr 30.
Screening COc1ccc(-c2nc(N)c(C#N)c(-c3cccnc3)c2C)cc1 returned PGC1a Ac signal inconclusive, G6PC hep suppr 2, PCK1 hep suppr 7.5 and PGC1a hep suppr 40.
`CC(N=C1NS(=O)(=O)c2ccccc21)C(=O)NCCCc1ccccc1` (centres undefined) gave PGC1a Ac signal -47.
Screening CC1CC(C)(C)CC(=O)C1C(=O)c1ccccc1 (centres undefined) returned PGC1a Ac signal -49.
For COCCn1c(SC(C)C(=O)Nc2ncc(Cl)cc2Cl)nc2ccccc21 (centres undefined) the results were PGC1a Ac signal -44.
CCN(CC)c1ccc(NC2=C(Cl)C(=O)c3ccccc3C2=O)cc1 was read as PGC1a Ac signal -68.
Screening CN(C[C@H]1N[C@@H](CO)[C@@H]1c1ccc(C2=CCCC2)cc1)C(=O)c1ccc(F)cc1 returned PGC1a Ac signal -79.
Screening CC(C)(C)NC(=O)c1ccc(Sc2ccccc2)c([N+](=O)[O-])c1 returned PGC1a Ac signal -81.
Screening O=C(/C=C/c1ccccc1)CC(O)(c1ccccc1)C(F)(F)F (centres undefined) returned PGC1a Ac signal -42.
Screening O=C(c1ccc(CN2CCOCC2)cc1)N1CCN(Cc2ccccc2)CC1 returned PGC1a Ac signal -43.
CC1=C(C(N)=O)C(c2cccnc2)n2nc(-c3cccc(Cl)c3)nc2N1 (centres undefined) was read as PGC1a Ac signal 93*, G6PC hep suppr 15, PCK1 hep suppr 30 and PGC1a hep suppr 91.
`CCn1c(SC/C=C/c2ccccc2)nnc1-c1cccs1` gave PGC1a Ac signal -50, G6PC hep suppr 109, PCK1 hep suppr 59 and PGC1a hep suppr 154.
For NCCCCCC(=O)O the results were PGC1a Ac signal -51.
`OC[C@@H]1[C@H](c2ccc(C#CC3CCCC3)cc2)[C@H]2CN(CCC(F)(F)F)CCCCN12` gave PGC1a Ac signal -81.
Screening CCOc1ccc(N2CC(C(=O)Nc3ccc(S(=O)(=O)NCC4CCCO4)cc3)CC2=O)cc1 (centres undefined) returned PGC1a Ac signal -56.
`COc1ccc2c(c1)c(CC(=O)OCC(N)=O)c(C)n2C(=O)c1ccc(Cl)cc1` gave PGC1a Ac signal -45.
`Cc1nc(C(C)N(C)Cc2nc(-c3ccc4c(c3)OCO4)no2)c(C)s1` (centres undefined) gave PGC1a Ac signal -97.
`O=C(CCc1nc2ccccc2c(=O)[nH]1)Nc1ccc(N2CCCCC2)cc1` gave PGC1a Ac signal 100*, G6PC hep suppr 42 and PGC1a hep suppr 87.
For O=C(CCn1nnc2ccccc21)Nc1nnc(Cc2ccccc2)s1 the results were PGC1a Ac signal 63*, G6PC hep suppr -50 and PGC1a hep suppr inconclusive.
For COc1ccc(C(C)(O)c2nc(-c3ccc(S(C)(=O)=O)cc3)cs2)cc1 (centres undefined) the results were PGC1a Ac signal inconclusive, G6PC hep suppr -43, PCK1 hep suppr 16 and PGC1a hep suppr 49.
Screening Nc1ccccc1-c1ccn[nH]1 returned PGC1a Ac signal -41.
CCN(c1ccccc1)S(=O)(=O)c1ccc(OC)c(NC(=O)Cc2ccc(F)cc2)c1 was read as PGC1a Ac signal -40.
Screening COc1ccc(Cc2nc(-c3ccc(NC(=O)c4cccnc4)cc3)no2)cc1 returned PGC1a Ac signal 240*, G6PC hep suppr -23, PCK1 hep suppr -4.4 and PGC1a hep suppr 102.
`COc1cc(NS(=O)(=O)c2ccc(N)cc2)nc(OC)n1` gave PGC1a Ac signal -57.
For O=S(=O)(N[C@@H]1CC[C@@H](CCNS(=O)(=O)c2ccccc2Cl)O[C@H]1CO)c1ccccc1 the results were PGC1a Ac signal -62.
Screening COc1ccc(-c2nc3c(C)cc(Br)cn3c2Cc2ccc(C)cc2)cc1OC returned PGC1a Ac signal inconclusive, G6PC hep suppr 215, PCK1 hep suppr 131 and PGC1a hep suppr 99.
`Cc1cc(N2CCN(C)CC2)nc2ccc(NC(=S)N3CCN(c4cccc(Cl)c4)CC3)cc12` gave PGC1a Ac signal -48.
Screening C[C@H]1CN([C@@H](C)CO)S(=O)(=O)c2ccc(C#CCN(C)C)cc2O[C@@H]1CN(C)Cc1ccc2c(c1)OCO2 returned PGC1a Ac signal inconclusive, G6PC hep suppr 304, PCK1 hep suppr 132 and PGC1a hep suppr 45.
O=C(COCc1cc(-c2ccc3c(c2)OCO3)on1)Nc1cccnc1 was read as PGC1a Ac signal 94*, G6PC hep suppr 3, PCK1 hep suppr 43 and PGC1a hep suppr inconclusive.
Cc1cc(C(=O)CSc2nnc(-c3ccccc3)o2)c(C)n1CC1COc2ccccc2O1 (centres undefined) was read as PGC1a Ac signal -51.
`CC1=C/C(=N\OS(=O)(=O)c2ccccc2)C(C)=CC1=O` gave PGC1a Ac signal -60.
For CC(C)c1ccccc1NC(=O)Cn1c(-c2ccccc2Cl)nc2ccccc21 the results were PGC1a Ac signal -43.
`CCOC(=O)c1ccc(N2C(=O)C=CC2=O)cc1` gave PGC1a Ac signal -46.
For COc1ccc(OC)c(CNS(=O)(=O)c2cc(-c3cc(C)no3)ccc2OC)c1 the results were PGC1a Ac signal -51.
For CN1Cc2c(N3CCOCC3)nc3sc(C(=O)c4ccc(Br)cc4)c(N)c3c2CC1(C)C the results were PGC1a Ac signal 83*, G6PC hep suppr 235, PCK1 hep suppr 208 and PGC1a hep suppr 48.
Screening COc1cc(CN2CCC(C(=O)NCCC(C)C)CC2)ccc1OCc1ccccc1 returned PGC1a Ac signal inconclusive, G6PC hep suppr 909, PCK1 hep suppr 178 and PGC1a hep suppr 56.
